Here are results for 13 compounds from ChEMBL document CHEMBL1124861, “Thermodynamics of the interaction of inhibitors with the binding site of recombinant human renin” (J Med Chem, 1990).

Broadly, the Kd is the constant that tells how readily two partners part at equilibrium. A high value points to lower affinity.

*1 amine or outer side, *2 acyl side, *3 side chain or, on linkers, in order; H or OH if unused. Where a SMILES comes first, the peptide text is derived from it. [ ]: non-standard residue; d: D form. The star is where a group is joined. ξ: configuration not given here. Sta(3ξ) = CC(C)C[C@H](N[*:1])C(O)CC(=O)[*:2]; Sta = CC(C)C[C@H](N)[C@@H](O)CC(=O)O; Isovaleryl = CC(C)CC(=O)*

This test addresses T1, Renin (Homo sapiens, UniProt P00797).
T1 sequence (P00797 whole entry): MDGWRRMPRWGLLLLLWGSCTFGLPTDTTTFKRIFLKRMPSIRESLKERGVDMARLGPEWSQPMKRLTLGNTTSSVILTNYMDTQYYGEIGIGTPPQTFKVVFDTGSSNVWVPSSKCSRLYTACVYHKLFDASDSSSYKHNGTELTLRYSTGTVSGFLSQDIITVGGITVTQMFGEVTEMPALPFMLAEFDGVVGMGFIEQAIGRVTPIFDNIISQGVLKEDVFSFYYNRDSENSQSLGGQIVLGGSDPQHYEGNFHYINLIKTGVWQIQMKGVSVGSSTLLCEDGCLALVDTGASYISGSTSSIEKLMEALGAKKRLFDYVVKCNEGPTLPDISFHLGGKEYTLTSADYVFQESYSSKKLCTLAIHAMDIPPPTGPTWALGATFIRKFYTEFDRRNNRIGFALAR
The test can be described thus: Dissociation constant (Kd) of renin inhibitor was determined over a temperature range of 8-37 degree by the fluorescence displacement assay. An outline of the steps:
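Recombinant human renin, purified, with stock concentration set by amino acid analysis. Competitive displacement of a dansylated fluorescent peptide inhibitor, read on a spectrofluorometer in ratio mode at 8–37 °C. Unlabeled-inhibitor Kd was calculated from probe Kd, probe concentration, fraction of probe bound, total inhibitor and enzyme concentrations. Duplicates were run at two inhibitor concentrations, and van't Hoff plots were built.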
`CC[C@H](C)[C@H](NC(=O)[C@@H](C[C@H](O)[C@H](CC(C)C)NC(=O)[C@H](Cc1cnc[nH]1)NC(=O)[C@H](Cc1ccccc1)NC(=O)[C@@H]1CCCN1C(C)=O)C(C)C)C(N)=O` returned a Kd of 5.4 nM.
`CC[C@H](C)[C@H](NC(=O)[C@@H](C[C@H](O)[C@H](CC(C)C)NC(=O)[C@H](Cc1c[nH]cn1)NC(=O)[C@H](Cc1ccccc1)NC(=O)[C@H]1CCCN1C(C)=O)C(C)C)C(N)=O` showed a Kd of 1.3 nM.
The same measure for `CC(=O)N[C@@H](Cc1ccccc1)C(=O)N[C@@H](Cc1c[nH]cn1)C(=O)N[C@H](CN[C@@H](Cc1ccccc1)C(N)=O)Cc1ccccc1`: 220 nM.
Compound `CC[C@H](C)[C@H](NC(=O)[C@@H](C[C@H](O)[C@H](CC(C)C)NC(=O)[C@H](Cc1cnc[nH]1)NC(=O)[C@H](Cc1ccccc1)NC(C)=O)C(C)C)C(N)=O` displayed a Kd of 370 nM.
The same measure for `CC[C@H](C)[C@H](NC(=O)[C@@H](C[C@H](O)[C@H](CC(C)C)NC(=O)[C@H](Cc1c[nH]cn1)NS(=O)(=O)c1cccc2c(N(C)C)cccc12)C(C)C)C(=O)NCc1ccccn1`: 1000 nM; for `CCC(C)CNC(=O)[C@H](Cc1ccccc1)NC[C@H](Cc1ccccc1)NC(=O)[C@H](Cc1cnc[nH]1)NC(=O)[C@H](Cc1ccccc1)NC(=O)[C@@H]1CCCN1C(C)=O` (stereo partly drawn): 2.5 nM.
`CC(=O)N1CCC[C@H]1C(=O)N[C@@H](Cc1ccccc1)C(=O)N[C@@H](Cc1c[nH]cn1)C(=O)N[C@H](CN[C@@H](Cc1ccccc1)C(N)=O)Cc1ccccc1`: the Kd was 29 nM.
As to `CC[C@H](C)[C@H](NC(=O)[C@@H](NC[C@H](CC(C)C)NC(=O)[C@H](Cc1c[nH]cn1)NC(=O)[C@H](Cc1ccccc1)NC(=O)[C@@H]1CCCN1C(=O)[C@H](Cc1c[nH]cn1)NC(=O)[C@@H]1CCCN1)C(C)C)C(=O)N[C@@H](Cc1c[nH]cn1)C(=O)N[C@@H](CCCCN)C(=O)O`, binding was characterised by a dissociation constant (Kd) of 8 nM.
In the case of `CC[C@H](C)[C@H](NC(=O)C[C@H](O)[C@H](CC(C)C)NC(=O)[C@H](Cc1cnc[nH]1)NC(=O)[C@H](Cc1ccccc1)NC(C)=O)C(N)=O` (Ac-FH[Sta]I-NH2) it was 204 nM.
In the case of `CC[C@H](C)[C@H](NC(=O)C[C@H](O)[C@H](CC(C)C)NC(=O)[C@H](Cc1c[nH]cn1)NC(=O)[C@H](Cc1ccccc1)NC(=O)[C@@H]1CCCN1C(=O)[C@H](Cc1c[nH]cn1)NC(C)=O)C(N)=O` (Ac-HPFH[Sta]I-NH2) it was 23 nM.
`CC[C@H](C)[C@H](NC(=O)C[C@H](O)[C@H](CC(C)C)NC(=O)[C@H](Cc1c[nH]cn1)NC(=O)[C@H](Cc1ccccc1)NC(=O)[C@@H]1CCCN1C(C)=O)C(N)=O` (Ac-PFH[Sta]I-NH2) showed a Kd of 98 nM.
In the case of `CC[C@H](C)[C@H](NC(=O)CC(O)[C@H](CC(C)C)NC(=O)[C@H](Cc1c[nH]cn1)NC(=O)[C@H](Cc1ccccc1)NC(=O)[C@@H]1CCCN1C(=O)[C@H](Cc1c[nH]cn1)NC(=O)CC(C)C)C(=O)N[C@@H](Cc1ccccc1)C(N)=O` (stereo partly drawn) (Isovaleryl-HPFH[Sta(3ξ)]IF-NH2) it was 1.7 nM; in that of H-PHPFHFFIHK-OH, 810 nM.
